The source made the active and inactive calls. The rule behind the calls is not given here.
Key:
Cavia porcellus [1] = assay: Inhibition of LTD4 (leukotriene) induced bronchospasm in the guinea pig when administered intraduodenally at 25 mg/kg
Cavia porcellus [2] = assay: Inhibition of LTD4 (leukotriene) induced bronchospasm in the guinea pig when administered intraduodenally (50 mg/kg)
Cavia porcellus [3] = assay: Inhibition of Ovalbumin (OA) induced bronchospasm in the guinea pig when administered intraduodenally at 25 mg/kg; NA means not active; type: functional, organism-based; parameters: dose 25 mg/kg
Procedure, shortened: (§1)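 Guinea pig bronchoconstriction induced by LTD4 or by ovalbumin. Antagonist was given intraduodenally 10 min before the agonist. […] Single-dose lines give percent inhibition at the stated id dose.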

Cavia porcellus [4] = assay: Inhibition of Ovalbumin (OA) induced bronchospasm in the guinea pig when administered perorally at 25 mg/kg; type: functional; settings: route oral
Procedure, shortened: (§2)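 Guinea pig bronchoconstriction induced by LTD4 or by ovalbumin. Antagonist was dosed orally to awake animals 120 min before the agonist, which is 95 min before anesthetic. […] Single-dose lines give percent inhibition at the stated oral dose.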

Cavia porcellus [5] = assay: Inhibition of Ovalbumin (OA) induced bronchospasm in the guinea pig when administered intraduodenally at 25 mg/kg; type: functional; settings: route intraduodenal
Procedure, shortened: as §1

Cavia porcellus [6] = assay: Inhibition of LTD4 (leukotriene) induced bronchospasm in the guinea pig when administered perorally at 25 mg/kg; NA means not active; type: functional, organism-based; parameters: dose 25 mg/kg
Procedure, shortened: as §2

[7] = biological target: Cysteinyl leukotriene receptor (Homo sapiens) (UniProt Q9Y271+Q9NS75); assay: Inhibition of Ovalbumin (OA) induced bronchospasm in the guinea pig when administered intraduodenally (50 mg/kg); type: functional, organism-based; settings: Cavia porcellus; target entry is the homologue from another species
Procedure, shortened: as §1

Cavia porcellus [8] = assay: Inhibition of LTD4 (leukotriene) induced bronchospasm in the guinea pig when administered perorally (50 mg/kg)
Cavia porcellus [9] = assay: as above; remark: listed apart in the source
Cavia porcellus [10] = assay: Inhibition of LTD4 (leukotriene) induced bronchospasm in the guinea pig when administered intraduodenally (50 mg/kg); type: functional
Procedure, shortened: as §1

Cavia porcellus [11] = assay: Inhibition of LTD4 (leukotriene) induced bronchospasm in the guinea pig when administered intraduodenally (50 mg/kg) NA means not active; type: functional, organism-based
Procedure, shortened: as §1

Cavia porcellus [12] = assay: Inhibition of Ovalbumin (OA) induced bronchospasm in the guinea pig when administered intraduodenally (50 mg/kg); NA means not active; type: functional, organism-based
Procedure, shortened: as §1

Cavia porcellus [13] = assay: Inhibition of LTD4 (leukotriene) induced bronchospasm in the guinea pig when administered perorally (25 mg/kg), A minus(-)number indicates potentiation.; NA means not active; type: functional, organism-based
Procedure, shortened: as §2

Cavia porcellus [14] = assay: Inhibition of Ovalbumin (OA) induced bronchospasm in the guinea pig when administered perorally (50 mg/kg); type: functional
Procedure, shortened: as §2

Cavia porcellus [15] = assay: Inhibition of LTD4 (leukotriene) induced bronchospasm in the guinea pig when administered perorally (50 mg/kg); NA means not active; type: functional, organism-based
Procedure, shortened: as §2

Cavia porcellus [16] = organism: Cavia porcellus; assay: Antagonist activity towards LTD4-induced contraction of isolated guinea pig; type: functional
Procedure, shortened: (§3)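 Guinea pig tracheal spirals stretched to near-optimal length and equilibrated 1.5 h, washed every 15 min. Indomethacin (5 μM) was present in all tissues. Cumulative LTD4 dose-response curves were recorded isometrically via force transducers. Paired proximal/distal strips from one animal got solvent control or drug. Values are negative log, mean ± SEM, and were compared by Student's t test.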

Cavia porcellus [17] = assay: Relative inhibitory potency against ovalbumin induced bronchospasm when administered intraduodenally; type: functional
Cavia porcellus [18] = assay: Antagonist activity was determined by the ability to inhibit of LTD4 (leukotriene D4) induced bronchospasm when administered per orally; type: functional; settings: po
Procedure, shortened: as §2

Cavia porcellus [19] = assay: Antagonist activity was determined by the ability to inhibit of LTD4 (leukotriene D4) induced bronchospasm when administered intraduodenally; type: functional; settings: intraduodenal
Procedure, shortened: as §1

[20] = biological target: Cyclooxygenase (Rattus norvegicus); assay: Ability to inhibit Prostaglandin G/H synthase in rat
Cavia porcellus [21] = assay: Relative inhibitory potency against ovalbumin induced bronchospasm when administered per orally; type: functional
Cavia porcellus [22] = assay: Antagonist activity was determined by the ability to inhibit of ovalbumin induced bronchospasm when administered per orally; type: functional; settings: po
Procedure, shortened: as §2

Cavia porcellus [23] = assay: Relative inhibitory potency against LTD4 (leukotriene D4) induced bronchospasm when administered per orally; type: functional
Cavia porcellus [24] = assay: Antagonist activity was determined by the ability to inhibit of ovalbumin induced bronchospasm when administered intraduodenally; type: functional; settings: intraduodenal
Procedure, shortened: as §1

Cavia porcellus [25] = assay: Relative inhibitory potency against LTD4 (leukotriene D4) induced bronchospasm when administered intraduodenally; type: functional
Cavia porcellus [26] = organism: Cavia porcellus; assay: relative potency antagonist on LTD4-induced contraction of isolated guinea pig; type: functional
Procedure, shortened: as §3

Cavia porcellus [27] = assay: Inhibition of LTD4 (leukotriene) induced bronchospasm in the guinea pig when administered intraduodenally (50 mg/kg); Not active; type: functional, organism-based
Procedure, shortened: as §1

Cavia porcellus [28] = assay: Relative inhibitory potency against LTD4 (leukotriene D4) induced bronchospasm when administered intraduodenally with respect to LY-171883 compound; type: functional
Cavia porcellus [29] = assay: Antagonist activity was determined by the ability to inhibit of ovalbumin induced bronchospasm when administered perorally with respect to LY-171883 compound; type: functional; settings: po
Procedure, shortened: as §2

Cavia porcellus [30] = assay: Antagonist activity was determined by the ability to inhibit of LTD4 (leukotriene D4) induced bronchospasm when administered intraduodenally with respect to LY-171883 compound; type: functional; settings: intraduodenal
Procedure, shortened: as §1

Cavia porcellus [31] = assay: Antagonist activity was determined by the ability to inhibit of LTD4 (leukotriene D4) induced bronchospasm when administered perorally with respect to LY-171883 compound; type: functional; settings: po
Procedure, shortened: as §2

Cavia porcellus [32] = assay: Relative inhibitory potency against ovalbumin induced bronchospasm when administered perorally with respect to LY-171883 compound; type: functional
Cavia porcellus [33] = organism: Cavia porcellus; assay: relative potency antagonist on LTD4-induced contraction of isolated guinea pig trachea; type: functional
Procedure, shortened: as §3

Cavia porcellus [34] = assay: Relative inhibitory potency against ovalbumin induced bronchospasm when administered intraduodenally with respect to LY-171883 compound; type: functional
Cavia porcellus [35] = assay: Relative inhibitory potency against LTD4 (leukotriene D4) induced bronchospasm when administered perorally with respect to LY-171883 compound; type: functional
Cavia porcellus [36] = assay: Antagonist activity was determined by the ability to inhibit of ovalbumin induced bronchospasm when administered intraduodenally with respect to LY-171883 compound; type: functional; settings: intraduodenal
Procedure, shortened: as §1

Cavia porcellus [37] = assay: Inhibition of Ovalbumin (OA) induced bronchospasm in the guinea pig when administered perorally (50 mg/kg); NA means not active,<10%inhibition; type: functional, organism-based
Procedure, shortened: as §2

Chain of Cysteinyl leukotriene receptor (Homo sapiens) (Q9NS75 whole entry, looked up): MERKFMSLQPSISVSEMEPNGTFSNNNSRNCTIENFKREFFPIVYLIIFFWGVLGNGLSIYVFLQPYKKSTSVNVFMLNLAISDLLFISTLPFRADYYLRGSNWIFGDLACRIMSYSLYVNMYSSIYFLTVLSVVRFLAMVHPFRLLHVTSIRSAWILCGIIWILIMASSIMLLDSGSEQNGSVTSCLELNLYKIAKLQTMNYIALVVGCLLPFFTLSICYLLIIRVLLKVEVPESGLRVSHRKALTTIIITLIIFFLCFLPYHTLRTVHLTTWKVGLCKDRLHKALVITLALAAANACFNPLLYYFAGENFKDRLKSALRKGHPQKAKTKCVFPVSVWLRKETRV
Chain of Cysteinyl leukotriene receptor (Homo sapiens) (Q9Y271 whole entry, looked up): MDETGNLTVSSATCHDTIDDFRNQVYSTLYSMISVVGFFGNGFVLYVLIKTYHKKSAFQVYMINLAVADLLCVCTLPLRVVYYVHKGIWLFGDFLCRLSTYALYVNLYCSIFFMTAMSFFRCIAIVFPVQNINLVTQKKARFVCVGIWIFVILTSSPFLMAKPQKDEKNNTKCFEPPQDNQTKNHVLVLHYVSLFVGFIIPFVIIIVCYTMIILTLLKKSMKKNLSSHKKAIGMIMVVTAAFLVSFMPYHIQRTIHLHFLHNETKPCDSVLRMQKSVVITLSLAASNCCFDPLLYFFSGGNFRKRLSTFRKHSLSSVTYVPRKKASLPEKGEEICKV

O=C(NCC(O)c1cccc(OCc2ccc3ccccc3n2)c1)c1ccccn1 (stereo unspecified)
inhibition (Cavia porcellus [1]): 20%

CCOC(=O)CC1=NCC(c2cccc(OCc3ccc4ccccc4n3)c2)O1 (stereo unspecified)
inhibition (Cavia porcellus [1]): 77%

CN1C[C@H](c2cccc(OCc3ccc4ccccc4n3)c2)OC1=O
inhibition (Cavia porcellus [2]): 99% | inhibition (Cavia porcellus [3]): inactive

O=S(=O)(NCC(O)c1cccc(OCc2ccc3ccccc3n2)c1)C(F)(F)F (stereo unspecified)
inhibition (Cavia porcellus [1]): 83% | inhibition in vivo at 25 mg/kg (Cavia porcellus [4]): -53% | inhibition in vivo at 25 mg/kg (Cavia porcellus [5]): 29%

O=C(NCC(O)c1cccc(OCc2ccc3ccccc3n2)c1)c1cccs1 (stereo unspecified)
inhibition (Cavia porcellus [1]): 82% | inhibition (Cavia porcellus [6]): inactive

c1cc(OCc2ccc3ccccc3n2)cc(C2CN=C(c3cccs3)O2)c1 (stereo unspecified)
inhibition (Cavia porcellus [2]): 41%

CCC(=O)N(C)C[C@H](O)c1cccc(OCc2nc3ccccc3n2C)c1
inhibition [7]: 66% | inhibition (Cavia porcellus [2]): 51% | inhibition (Cavia porcellus [8]): 13%

c1cc(OCc2ccc3ccccc3n2)cc(C2CN=C(c3ccncc3)O2)c1 (stereo unspecified)
inhibition (Cavia porcellus [9]): inactive | inhibition (Cavia porcellus [1]): 77%

CNC(=O)N(C)CC(O)c1cccc(OCc2ccc3ccccc3n2)c1 (stereo unspecified)
pInhibition (Cavia porcellus [10]): 92% | inhibition in vivo at 25 mg/kg (Cavia porcellus [5]): 95%

CCOC(=O)CC(=O)NCC(O)c1cccc(OCc2ccc3ccccc3n2)c1 (stereo unspecified)
inhibition (Cavia porcellus [1]): 25%

CCC1=NCC(c2cccc(OCc3ccc4ccccc4n3)c2)O1 (stereo unspecified)
inhibition (Cavia porcellus [2]): 80% | inhibition (Cavia porcellus [3]): inactive

c1ccc(C2=NCC(c3cccc(OCc4ccc5ccccc5n4)c3)O2)nc1 (stereo unspecified)
inhibition (Cavia porcellus [2]): 92% | inhibition in vivo at 25 mg/kg (Cavia porcellus [5]): 87%

O=C(NCC(O)c1cccc(OCc2ccc3ccccc3n2)c1)c1ccccc1 (stereo unspecified)
inhibition (Cavia porcellus [1]): 18%

O=C1OC(c2cccc(OCc3ccc4ccccc4n3)c2)CN1Cc1ccc2ccccc2n1 (stereo unspecified)
inhibition [7]: 50% | inhibition (Cavia porcellus [2]): 31%

O=C1NCC(c2cccc(OCc3ccc4ccccc4n3)c2)O1 (stereo unspecified)
inhibition (Cavia porcellus [1]): 66%

CN1CC(c2cccc(OCc3nc4ccccc4s3)c2)OC1=O (stereo unspecified)
inhibition (Cavia porcellus [11]): inactive

CN(C)S(=O)(=O)N(C)C[C@H](O)c1cccc(OCc2ccc3ccccc3n2)c1
inhibition (Cavia porcellus [12]): inactive | inhibition (Cavia porcellus [2]): 56% | inhibition (Cavia porcellus [8]): 33%

CCNC(=O)N(C)CC(O)c1cccc(OCc2ccc3ccccc3n2)c1 (stereo unspecified)
inhibition (Cavia porcellus [13]): inactive | Inhibition (Cavia porcellus [14]): 46% | inhibition (Cavia porcellus [2]): 82%

CCN(CC)C(=O)N(C)CC(=O)c1cccc(OCc2ccc3ccccc3n2)c1
inhibition (Cavia porcellus [2]): 26%

CCNC(=O)O[C@@H](CN(C)C(=O)N(CC)CC)c1cccc(OCc2ccc3ccccc3n2)c1
inhibition (Cavia porcellus [15]): inactive | inhibition [7]: 80% | inhibition (Cavia porcellus [2]): 54%

CN1C[C@@H](c2cccc(OCc3ccc4ccccc4n3)c2)OC1=O
pkb (Cavia porcellus [16]): 6.09 | Potency (Cavia porcellus [17]): 2.2 | ED50 (Cavia porcellus [18]): 36 mg/kg | ED50 (Cavia porcellus [19]): 12 mg/kg | IC50 [20]: > 100 µM | Potency (Cavia porcellus [21]): 2.5 | Inhibition (Cavia porcellus [14]): 56% | ED50 (Cavia porcellus [22]): 95 mg/kg | Potency (Cavia porcellus [23]): 1.1 | ED50 (Cavia porcellus [24]): 42 mg/kg | inhibition [7]: 56% | Potency (Cavia porcellus [25]): 2 | inhibition (Cavia porcellus [2]): 91% | Potency (Cavia porcellus [26]): 3 | inhibition (Cavia porcellus [8]): 56%

CN1CC(c2cccc(OCc3ccc4ccccc4n3)c2)OC1=S (stereo unspecified)
inhibition (Cavia porcellus [27]): inactive

NCC(O)c1cccc(OCc2ccc3ccccc3n2)c1 (stereo unspecified)
inhibition (Cavia porcellus [2]): 23%

CCCc1c(OCCCCc2nnn[nH]2)ccc(C(C)=O)c1O [TOMELUKAST]
Potency (Cavia porcellus [28]): 1 | pkb (Cavia porcellus [16]): 6.55 | ED50 (Cavia porcellus [29]): 38 mg/kg | ED50 (Cavia porcellus [30]): 6 mg/kg | ED50 (Cavia porcellus [31]): 32 mg/kg | Potency (Cavia porcellus [32]): 1 | Potency (Cavia porcellus [33]): 1 | Potency (Cavia porcellus [34]): 1 | Potency (Cavia porcellus [35]): 1 | ED50 (Cavia porcellus [36]): 19 mg/kg

CN(C[C@H](O)c1cccc(OCc2ccc3ccccc3n2)c1)C(=O)c1ccncc1
inhibition (Cavia porcellus [2]): 31%

CN1CC(c2cccc(OCc3nc4ccccc4n3C)c2)OC1=O (stereo unspecified)
inhibition (Cavia porcellus [2]): 65% | inhibition in vivo at 25 mg/kg (Cavia porcellus [5]): 68%

CCN(CC)C(=O)N(C)C[C@H](O)c1cccc(OCc2nc3ccccc3s2)c1
Inhibition (Cavia porcellus [14]): 41% | inhibition [7]: 36% | inhibition (Cavia porcellus [2]): 59%

C#CCN(C)C[C@H](O)c1cccc(OCc2ccc3ccccc3n2)c1
inhibition (Cavia porcellus [1]): 41%

COC(=O)C1CCCN1C(=O)N(C)C[C@H](O)c1cccc(OCc2ccc3ccccc3n2)c1 (stereo partly specified)
inhibition [7]: 23% | inhibition (Cavia porcellus [2]): 71%

c1cncc(C2=NCC(c3cccc(OCc4ccc5ccccc5n4)c3)O2)c1 (stereo unspecified)
inhibition (Cavia porcellus [9]): inactive | inhibition (Cavia porcellus [1]): 86% | inhibition (Cavia porcellus [6]): inactive

CCOC(=O)NCC(O)c1cccc(OCc2ccc3ccccc3n2)c1 (stereo unspecified)
inhibition (Cavia porcellus [1]): 36%

CCOC(=O)N(C)C[C@H](O)c1cccc(OCc2ccc3ccccc3n2)c1
inhibition [7]: 20% | inhibition (Cavia porcellus [2]): 71%

CN(C[C@H](O)c1cccc(OCc2ccc3ccccc3n2)c1)C(=O)N(c1ccccc1)c1ccccc1
inhibition (Cavia porcellus [2]): 21%

CCN(CC)C(=O)N(CC)C[C@H](O)c1cccc(OCc2ccc3ccccc3n2)c1
inhibition (Cavia porcellus [2]): 34%

CN(C)C(=O)N(C)C[C@H](O)c1cccc(OCc2ccc3ccccc3n2)c1
inhibition (Cavia porcellus [9]): 15% | inhibition (Cavia porcellus [2]): 93% | inhibition (Cavia porcellus [8]): 15%

CCN(CC)C(=O)N(C)C[C@H](O)c1cccc(OCc2nc3ccccc3n2C)c1
inhibition [7]: 84% | inhibition (Cavia porcellus [2]): 77% | inhibition (Cavia porcellus [37]): inactive | inhibition (Cavia porcellus [8]): 38%

CCN(CC)C(=O)N(C)C[C@H](O)c1cccc(OCc2ccc3ccccc3n2)c1
pkB (Cavia porcellus [16]): 5.22 | Potency (Cavia porcellus [17]): 1.1 | ED50 (Cavia porcellus [18]): 56 mg/kg | ED50 (Cavia porcellus [19]): 9 mg/kg | Potency (Cavia porcellus [21]): 1.4 | Inhibition (Cavia porcellus [14]): 25% | Potency (Cavia porcellus [33]): 23 | ED50 (Cavia porcellus [22]): 55 mg/kg | Potency (Cavia porcellus [23]): 1.8 | ED50 (Cavia porcellus [24]): 20 mg/kg | inhibition [7]: 75% | Potency (Cavia porcellus [25]): 1.5

c1ccc(C2=NCC(c3cccc(OCc4ccc5ccccc5n4)c3)O2)cc1 (stereo unspecified)
inhibition (Cavia porcellus [1]): 11%

From ChEMBL document CHEMBL1123645, “Phenylephrine derivatives as leukotriene D4 antagonists” (J Med Chem, 1987)
